The values below come from ChEMBL document CHEMBL1145796, “Neuromuscular blocking activity and therapeutic potential of mixed-tetrahydroisoquinolinium halofumarates and halosuccinates in rhesus monkeys” (2003).

The nature of test [1]: Time from injection to peak inhibition of twitch response at the ED95 dose in male Rhesus monkey. Format: functional, Cercopithecidae. Summed up: (§1)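 Anesthetized, ventilated male rhesus monkeys received sequential iv bolus doses with extensor digitorum twitch recorded. Onset is injection to peak twitch inhibition. Duration is injection to 95% twitch recovery. Values at the ED95 were read from plots of onset or duration vs dose. Means ± SE across animals.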

Test [2] can be described thus: Time from injection to 95% recovery of the twitch response at the ED95 dose in male Rhesus monkey. Format: functional, Cercopithecidae. The gist of the method: as §1
Test [3] can be described thus: Dose required for 41% suppression of the twitch response at the extensor digitorum in male Rhesus monkey. Format: functional. As to conditions: Cercopithecidae. Summed up:
(§2)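 Adult male rhesus monkeys (8–15 kg) under ketamine (5 mg/kg i.m.) and pentobarbital (2–5 mg/kg iv) induction, then N2O 60%/O2 40%/halothane 0.5–1%, ventilated, core temperature 37–38 °C. Twitch of extensor digitorum was recorded after ≥20 min stable baseline. Sequential iv bolus doses from 0.03 to 6.4 mg/kg. Per-animal ED95 came from log-probability regression of dose vs % block. Other lines give the single dose tested with its % block.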

Test [4] is described as follows: Time from injection to peak inhibition of twitch response at a dose of 0.2 mg/kg in male Rhesus monkey was evaluated. Type of test: functional, Cercopithecidae. The gist of the method: (§3)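 Single iv bolus of 0.2 or 0.4 mg/kg in anesthetized, ventilated male rhesus monkeys, with extensor digitorum twitch recorded. Onset taken from injection to peak twitch inhibition at the given dose. Means ± SE, N = number of animals.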

A short description of test [5]: Time from injection to 95% recovery of twitch response at a dose of 0.4 mg/kg in male Rhesus monkey was evaluated.
Test [6] in a line: Selectivity index is changes in heart rate(cv dose) to the suppression of twitch response (ED95) in male Rhesus monkey. Format: functional, Cercopithecidae. Summed up: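 Same anesthetized male rhesus preparation, with blood pressure, heart rate and EKG recorded alongside twitch during sequential iv doses up to 6.4 mg/kg. Cardiovascular threshold dose is the dose giving ≥10% change in heart rate or mean arterial pressure. Index = mean threshold dose / mean ED95 (extensor digitorum).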

The nature of test [7]: Time from injection to 95% recovery of twitch response at a dose of 0.2 mg/kg in male Rhesus monkey was evaluated.
The nature of test [8]: Dose required for 95% suppression of the twitch response at the extensor digitorum in male Rhesus monkey. Conditions: Cercopithecidae; read-out: ED95. Type of test: functional, Cercopithecidae. Summed up:
as §2

The nature of test [9]: Time from injection to peak inhibition of twitch response at a dose of 0.4 mg/kg in male Rhesus monkey was evaluated. Format: functional, Cercopithecidae. Summed up: as §3
Test [10] can be described thus: Dose required for 100% suppression of the twitch response at the extensor digitorum in male Rhesus monkey. Conditions: Cercopithecidae. Format: functional. The gist of the method:
as §2

Test [11] in a line: Dose required for 93% suppression of the twitch response at the extensor digitorum in male Rhesus monkey. Format: functional. As to conditions: Cercopithecidae. Summed up:
as §2

Test [12] can be described thus: Dose required for 91% suppression of the twitch response at the extensor digitorum in male Rhesus monkey. Format: functional. As to conditions: Cercopithecidae. The gist of the method:
as §2

Test [13] is described as follows: Dose required for 80% suppression of the twitch response at the extensor digitorum in male Rhesus monkey. Type of test: functional. Conditions: Cercopithecidae. The gist of the method: as §2

The compound `COc1cc2c(cc1OC)[C@H](c1cc(OC)c(OC)c(OC)c1)[N@@+](C)(CCCOC(=O)/C(Cl)=C/C(=O)OCCC[N@+]1(C)CCc3cc(OC)c(OC)c(OC)c3[C@H]1Cc1cc(OC)c(OC)c(OC)c1)CC2.COc1cc2c(cc1OC)[C@H](c1cc(OC)c(OC)c(OC)c1)[N@@+](C)(CCCOC(=O)/C=C(\Cl)C(=O)OCCC[N@+]1(C)CCc3cc(OC)c(OC)c(OC)c3[C@H]1Cc1cc(OC)c(OC)c(OC)c1)CC2.[Cl-].[Cl-].[Cl-].[Cl-]` displayed an Onset in [1] of 145 s. The Duration in test [2] was determined as 6.5 min. Also, the ED95 in [3] was 0.05 mg/kg.

Turning to `COc1cc2c(cc1OC)[C@H](c1cc(OC)c(OC)c(OC)c1)[N@@+](C)(CCCOC(=O)CC(F)(F)C(=O)OCCC[N@+]1(C)CCc3cc(OC)c(OC)cc3[C@H]1Cc1cc(OC)c(OC)c(OC)c1)CC2.[Cl-].[Cl-]`, the Onset in test [4] is reported as 37 s; in test [1], 78 s; in test [9] it was 22 s. Further, the Duration in test [5] was determined as 13 min; in test [2], 7.3 min; in test [7] it was 10.3 min. The compound also displayed a Selectivity index in test [6] of 96. Moreover, in test [8], the ED95 came to 0.056 mg/kg.

In test [1], `COc1cc2c(cc1OC)[C@H](c1cc(OC)c(OC)c(OC)c1)[N@@+](C)(CCCOC(=O)C[C@H](F)C(=O)OCCC[N@+]1(C)CCc3cc(OC)c(OC)cc3[C@H]1Cc1cc(OC)c(OC)c(OC)c1)CC2.[Cl-].[Cl-]` gave an Onset of 80 s. Moreover, the ED95 in test [10] was determined as 0.05 mg/kg. For the same compound, the Duration in test [2] is given as 35 min.

For the compound `COc1cc2c(cc1OC)[C@@H](c1cc(OC)c(OC)c(OC)c1)[N@+](C)(CCCOC(=O)CCCCCCC(=O)OCCC[N@+]1(C)CCc3cc(OC)c(OC)cc3[C@H]1Cc1cc(OC)c(OC)c(OC)c1)CC2.[Cl-].[Cl-]`, the Onset in [4] came out at 50 s; in test [1], 75 s; in test [9], 25 s. For the same compound, the values for the Duration in test [5], in test [2] and in test [7] were 16.9 min, 8.6 min and 14.6 min, respectively. The compound further gave a Selectivity index in test [6] of 47. Moreover, the ED95 in [8] stood at 0.103 mg/kg.

Regarding `COc1cc(C2c3c(cc(OC)c(OC)c3OC)CC[N@@+]2(C)CCCOC(=O)/C(Cl)=C/C(=O)OCCC[N@+]2(C)CCc3cc(OC)c(OC)c(OC)c3[C@H]2c2cc(OC)c(OC)c(OC)c2)cc(OC)c1OC.[Cl-].[Cl-]` (stereo partly specified), the Selectivity index in [6] is reported as 1. In test [1], the Onset worked out at 45 s. In test [2], this compound yielded a Duration of 3.6 min. The compound further gave an ED95 in [11] of 2 mg/kg.

With `COc1cc2c(cc1OC)[C@H](c1cc(OC)c(OC)c(OC)c1)[N@@+](C)(CCCOC(=O)/C=C(\Cl)C(=O)OCCC[N@+]1(C)CCc3cc(OC)c(OC)c(OC)c3[C@H]1Cc1cc(OC)c(OC)c(OC)c1)CC2.[Cl-].[Cl-]`, the Onset in test [1] is 160 s. Moreover, the Duration in test [2] is listed as 13.3 min. The compound also registered an ED95 in test [12] of 0.05 mg/kg.

As to `COc1cc2c(cc1OC)[C@H](c1cc(OC)c(OC)c(OC)c1)[N@@+](C)(CCCOC(=O)CCCCCC(=O)OCCC[N@+]1(C)CCc3cc(OC)c(OC)cc3[C@H]1Cc1cc(OC)c(OC)c(OC)c1)CC2.[Cl-].[Cl-]`, the ED95 in test [13] was found to be 0.2 mg/kg. Further, the Onset in test [1] turned out to be 40 s. The Duration in [2] came out at 7.1 min.

`COc1ccc([C@H]2c3cc(OC)c(OC)cc3CC[N@+]2(C)CCCOC(=O)/C=C(\Cl)C(=O)OCCC[N@+]2(C)CCc3cc(OC)c(OC)cc3[C@H]2Cc2cc(OC)c(OC)c(OC)c2)cc1.[Cl-].[Cl-]` had a Selectivity index in test [6] of 6. Besides, the Onset in [1] came to 69 s. The same compound came in with a Duration in test [2] of 7.4 min. Further, in test [8], the ED95 came out at 0.136 mg/kg.
